The values that follow come from ChEMBL document CHEMBL4513216, “Probing the Open Global Health Chemical Diversity Library for Multistage-Active Starting Points for Next-Generation Antimalarials” (ACS Infect Dis, 2020).

The structures appear in SMILES notation.

This series is described as follows: Toxicity liver stage against HepG2, at 10uM. The class given is cell-based. Also on record: test concentration 10 uM, cell line HepG2-A16-CD81EGFP. Particulars: human, HepG2-A16-CD81EGFP cells; read-out: INHIBITION
Summed up: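 Uninfected HepG2-A16-CD81EGFP cells, 3 × 10^3 per well, 1536-well, plated on prespotted compound at 10 μM final, parasite-free screening media added to match infected plates; puromycin 10 μM positive, DMSO 0.5% negative; run in parallel with 48 h PbLuc assay at 37 °C, 5% CO2; viability by CellTiter-Glo luminescence, normalized to controls.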

As for `O=C(Nc1ccccc1Cn1cncn1)C1CCN(C2CCCCC2)C1` (configuration not stated), the cytotoxicity at 10 µM is -5.14%.

For the compound `CCc1n[nH]c(C2CN(Cc3nc(C4CC4)no3)CCO2)n1` (configuration not stated), the cytotoxicity at 10 µM was -10.8%.

Take `O=C(NCCc1c[nH]cn1)c1ccccc1C1CCNC1` (configuration not stated): the cytotoxicity at 10 µM worked out at 12.8%.

On to `Cc1nn(C)c(C)c1CN(Cc1cccn1-c1cccnc1)C(C)C`, for which the cytotoxicity at 10 µM is -3.16%.

As for `COc1cc(C(=O)Nc2c(C)noc2C)ccc1C`, the cytotoxicity at 10 µM was -15%.

For the compound `CCN(CC)CCNc1c(-c2ccccc2)c(=O)c1=O`, the cytotoxicity at 10 µM was -0.686%.

On to `COc1ccc(Br)cc1CN(C)C(C)c1nc(C)no1` (configuration not stated), for which the cytotoxicity at 10 µM was -4.02%.

As to `COc1ccc2cc(CN(C)CCc3cn[nH]c3)c(=O)[nH]c2c1`, the cytotoxicity at 10 µM was 0.363%.

As to `COc1ccc(CNCc2ccc(N3CCCCC3)nc2)cc1OC`, the cytotoxicity at 10 µM was found to be 1.92%.

Regarding `CC(C)c1cc(N[C@H](C(N)=O)C(C)C)n2nccc2n1`, the cytotoxicity at 10 µM was -1.56%.

For `CN1CCCN(S(=O)(=O)c2cnn(C)c2)c2cc(Cl)ccc21`, the cytotoxicity at 10 µM was 7.41%.

With `Cn1cncc1-c1nnc([C@H]2CCN(C3CCOCC3)C2)o1`, the cytotoxicity at 10 µM was -3.46%.

Consider `O=C(NCCCN1CCc2ccccc2C1)c1cccnc1O`, for which the cytotoxicity at 10 µM is -3.49%.

In the case of `CN(Cc1ccccn1)C(=O)c1cc(CN2CCC(O)CC2)on1`, the cytotoxicity at 10 µM was determined as 0.852%.

As to `CCCS(=O)(=O)N1CCC2(CC1)CN(c1ccccn1)CCO2`, the cytotoxicity at 10 µM was 6.66%.

Regarding `O=C(CN1CCCC1c1nc(-c2ccccc2)no1)N1CCOCC1` (configuration not stated), the cytotoxicity at 10 µM was found to be 4.17%.

As for `CCN(CC)S(=O)(=O)N1CCC(c2c(C(N)=O)sc3ccccc23)C1` (configuration not stated), the cytotoxicity at 10 µM came out at 1.4%.

Take `O=C(NCCOc1ccc(Cl)cn1)Nc1nccs1`: the cytotoxicity at 10 µM was found to be 11.3%.

Consider `CCc1nnc(CNCC2CCCN2c2cccnn2)o1` (configuration not stated), for which the cytotoxicity at 10 µM is -10.7%.

For `Cc1ccc(-c2nc(CN3CCCC(Cn4cncn4)C3)no2)cc1` (configuration not stated), the cytotoxicity at 10 µM is -4.86%.

As for `COc1ccc(N2CCN(C(=O)COc3c(C)occc3=O)CC2)cc1`, the cytotoxicity at 10 µM is -2.67%.

Turning to `c1cc2c(c(-c3cc(N4CCOCC4)ncn3)c1)CCNC2`, the cytotoxicity at 10 µM was -22.5%.

For the compound `CC(C)C(=O)NC1COC2(CCN(Cc3cccnc3)CC2)C1` (configuration not stated), the cytotoxicity at 10 µM worked out at 2.11%.

As for `COc1ccc(C)cc1-c1csc(Cn2ccc(=O)[nH]c2=O)n1`, the cytotoxicity at 10 µM amounted to 4.16%.

Turning to `Cc1nc(N2CCCC2)nc(C)c1NC(=O)c1ccco1`, the cytotoxicity at 10 µM was -7.7%.

`CC(=O)N[C@@H]1CN(C(=O)c2cc(C)oc2C)C[C@H]1c1ccc(C)o1`: the cytotoxicity at 10 µM is -10.6%.

`CN(C)S(=O)(=O)NCc1cccnc1Oc1ccc(F)cc1F`: the cytotoxicity at 10 µM was 8.49%.

Consider `Cn1cc(CCC(=O)N2CCCC(n3cncn3)C2)cn1` (configuration not stated), for which the cytotoxicity at 10 µM is -15.1%.

As to `COc1ccc(CNCCc2cc(F)cc3c2OCOC3)cc1OC`, the cytotoxicity at 10 µM was -6.9%.

With `CC(C)NC(=O)[C@H]1C[C@H]2OCC[C@H]2N(Cc2ccc3ccccc3n2)C1`, the cytotoxicity at 10 µM is -56.3%.

Take `O=C(CCn1ncc2ccccc21)N1CCCC(Cc2cccnc2)C1` (configuration not stated): the cytotoxicity at 10 µM is -1.83%.

`N#CC1(NC(=O)c2cc(Cl)c3c(c2)OCCCO3)CCC1`: the cytotoxicity at 10 µM was -8.42%.

On to `CCS(=O)(=O)N1C[C@H]2CC[C@](O)(c3ccc(C)cc3)[C@H]2C1`, for which the cytotoxicity at 10 µM is -23.2%.

Regarding `NC(=O)c1csc(N2CCN(Cc3cccc4nsnc34)CC2)n1`, the cytotoxicity at 10 µM was 0.5%.

For `COCCNS(=O)(=O)c1c(C)sc2ccccc12`, the cytotoxicity at 10 µM was 1.11%.

Take `COCCN(C)C(=O)c1ccc2onc(-c3coc(C)n3)c2c1`: the cytotoxicity at 10 µM is -144%.

In the case of `CCCn1nc(-c2nc(COC)no2)ccc1=O`, the cytotoxicity at 10 µM is -11.6%.

Turning to `C[C@@H]1CN(C(=O)c2cccn2C)C[C@]12CCN(c1ccsc1)C2=O`, the cytotoxicity at 10 µM is -83.8%.

On to `CCc1[nH]ncc1C(=O)N1CCCN(Cc2nccn2C(C)C)CC1`, for which the cytotoxicity at 10 µM was -8.92%.

Regarding `Cc1cnc(NC(=O)N2CCCCCC2)s1`, the cytotoxicity at 10 µM was -2.81%.

For the compound `CCC1(c2ccc(NS(=O)(=O)N(C)C)cc2)CCC(=O)NC1=O` (configuration not stated), the cytotoxicity at 10 µM was -7.19%.

As for `Cc1cccc(N(CCC(N)=O)C(=O)c2ccnc(C)n2)c1`, the cytotoxicity at 10 µM was -8.47%.

For `Cc1cnn(C2CCCN(C(=O)Cc3cn4ccccc4n3)C2)c1` (configuration not stated), the cytotoxicity at 10 µM is -3.15%.

`N#Cc1ccc(C(=O)N2CCn3cc(CN4CCCCC4)nc3C2)cc1`: the cytotoxicity at 10 µM was -84.7%.

With `CC(CC(=O)N1CCCS1(=O)=O)c1ccccc1C(F)(F)F` (configuration not stated), the cytotoxicity at 10 µM was found to be 8.92%.

Turning to `COc1ccc(Nc2ccc(C#N)cn2)cc1N1CCCC1=O`, the cytotoxicity at 10 µM is 10.1%.

With `CSCC(C)NS(=O)(=O)c1ccc(C)c(N(C)C)c1` (configuration not stated), the cytotoxicity at 10 µM was -3.25%.

In the case of `CN1CCN(Cc2ccc(-c3ccc4[nH]ccc4c3)nc2)CC1`, the cytotoxicity at 10 µM was -9.17%.

In the case of `COCCCC1(C(=O)O)CCCN(C(=O)c2ccc(Cl)cc2F)C1` (configuration not stated), the cytotoxicity at 10 µM was -0.37%.

In the case of `CN(Cc1ncc(C(C)(C)C)o1)CC1CCCN1c1cccnn1` (configuration not stated), the cytotoxicity at 10 µM was -5.52%.

On to `CN(Cc1ccccc1)c1cnn(CC2CCCCO2)c(=O)c1` (configuration not stated), for which the cytotoxicity at 10 µM was 0.992%.

For `COCCC(Cc1cccc(Br)c1)C(=O)NCC(N)=O` (configuration not stated), the cytotoxicity at 10 µM stood at 9.74%.

Turning to `O=C(Cn1cccnc1=O)NC(Cc1ccsc1)c1ccccn1` (configuration not stated), the cytotoxicity at 10 µM was -5.66%.

For `CC1c2ncc(Cn3cncn3)n2CCN1C(=O)Cc1cccs1` (configuration not stated), the cytotoxicity at 10 µM is 7.89%.

Take `O=C(CCN1CCCC1C1CCCCC1)N1CCc2sccc2C1` (configuration not stated): the cytotoxicity at 10 µM is -11%.

As to `Cc1cccc(C2(C(=O)NS(=O)(=O)c3cnn(C)c3)CCCC2)c1`, the cytotoxicity at 10 µM was -3.62%.

`CNc1[nH]nc(N)c1C(=O)Nc1ccccc1`: the cytotoxicity at 10 µM was found to be 6.56%.

Regarding `CCOCc1cnc2n1CCN(C(=O)c1ccoc1C)C2C` (configuration not stated), the cytotoxicity at 10 µM was -98.3%.

Turning to `CC(C)n1ncc2c1NC(=O)CSC2C(F)(F)F` (configuration not stated), the cytotoxicity at 10 µM is -11.1%.

Regarding `O=C(c1ccc(-n2cncn2)cc1)N1CCN(c2cnccn2)CC1`, the cytotoxicity at 10 µM is 2.45%.

Take `Cc1cnc(-c2nc(NC3CCCC3)ncc2-c2onc(C)c2C)cn1`: the cytotoxicity at 10 µM was -32.5%.

Consider `O=C(c1cnoc1)N1CCC[C@]2(C[C@@H](OCc3ccccn3)CO2)C1`, for which the cytotoxicity at 10 µM was -9.47%.

For the compound `Cc1nc(CN2CC[C@H]3C[C@H](c4ccncn4)O[C@@H]3C2)cs1`, the cytotoxicity at 10 µM is -144%.

With `CCCN(Cc1cccnc1)C(=O)C1CCCN(C)C1` (configuration not stated), the cytotoxicity at 10 µM is 9.77%.

Turning to `CCn1cc(NC(=O)Nc2ccc3c(c2)OCCO3)cn1`, the cytotoxicity at 10 µM was -1.04%.

On to `O=C(Cc1ccccc1)NCCNS(=O)(=O)C1CCCCC1`, for which the cytotoxicity at 10 µM was -1.95%.

`CN(C)c1cc(CNc2ccc(S(=O)(=O)C(C)(C)C)nc2)ccn1`: the cytotoxicity at 10 µM was -7.33%.

For the compound `CN(C)CCC(Nc1nc(N)nc2c1CCNCC2)c1ccccc1` (configuration not stated), the cytotoxicity at 10 µM was -4.32%.

As to `CCc1cnc(CCNC(C)CC(=O)Nc2cccc(C)c2C)s1` (configuration not stated), the cytotoxicity at 10 µM is 6.69%.

As for `CC(C)(C)c1cn2nc(N3CCCC(Cn4cncn4)C3)sc2n1` (configuration not stated), the cytotoxicity at 10 µM was -9.32%.

As for `CN(C)S(=O)(=O)N1CC[C@]2(C[C@@H](OCc3ccccn3)CO2)C1`, the cytotoxicity at 10 µM came out at 10.1%.

On to `CC(=O)Cc1c(C)nn(-c2cncc(N)c2)c1C`, for which the cytotoxicity at 10 µM was -4.05%.

As to `Cc1noc(C)c1CN(C)CCC(=O)N1CCc2sccc2C1`, the cytotoxicity at 10 µM was 0.265%.

For `CCC(Nc1ncnc2sc(C(=O)O)c(C)c12)c1ccnn1C` (configuration not stated), the cytotoxicity at 10 µM is 0.512%.

On to `CCOc1ccc2[nH]c(=O)c(CN3CCCC(CO)(CO)C3)cc2c1`, for which the cytotoxicity at 10 µM was determined as 22.3%.

Take `COCCNC(=O)NC1CCN(c2cnn(C)c2)C1` (configuration not stated): the cytotoxicity at 10 µM was 6%.

As to `Cc1ccccc1-n1ncc2c(=O)n(CCN3CCCC3)cnc21`, the cytotoxicity at 10 µM is -11.3%.

As to `Cc1nc(C)n(CC2CCCCN2CCCS(N)(=O)=O)n1` (configuration not stated), the cytotoxicity at 10 µM is -3.73%.

Consider `CCCOc1ccc(C2SCC(=O)Nc3c2c(=O)[nH]n3C(C)C)cc1` (configuration not stated), for which the cytotoxicity at 10 µM is 5.95%.

As to `CN1C(=O)CC(C(=O)O)C12CCN(Cc1ccc(F)c(Cl)c1)CC2` (configuration not stated), the cytotoxicity at 10 µM turned out to be 0.998%.

As to `CC(C)N(CCNc1nc(C2CCCC2)nc2c1cnn2C)C(C)C`, the cytotoxicity at 10 µM amounted to 5.29%.

As to `CC(=O)NCCNC(=O)Nc1ccc(C)cc1OCc1ccccc1`, the cytotoxicity at 10 µM stood at 9.79%.

As for `Cc1ncnc2c1CCN(C(=O)Cc1cccc(F)c1)CC2`, the cytotoxicity at 10 µM was -5.95%.

As for `COC(=O)CSCc1noc(-c2ccc(Cl)cc2)n1`, the cytotoxicity at 10 µM is 1.94%.

Regarding `Cc1nc2n(n1)CC(NCc1csc(-c3ccsc3)n1)CC2` (configuration not stated), the cytotoxicity at 10 µM is -0.544%.

For `CCC(c1nc(C(C)C)nn1-c1ccncc1C)n1cccn1` (configuration not stated), the cytotoxicity at 10 µM is -13.9%.

Consider `CN1[C@@H](C(=O)NCC2CC2)C[C@@H]2CN(Cc3ccco3)C[C@@H]21`, for which the cytotoxicity at 10 µM stood at 4.68%.

Regarding `CN(Cc1ccc([S+](C)[O-])cc1)c1ccc(C(F)(F)F)cn1` (configuration not stated), the cytotoxicity at 10 µM was -1.32%.

`Cc1cnc(C)c(-c2cc(O)c3c(c2)CN(c2nccs2)CCO3)n1`: the cytotoxicity at 10 µM worked out at 1.08%.

In the case of `COc1ccc2c(c1)CCCN(C(=O)NCC1CCCO1)C2` (configuration not stated), the cytotoxicity at 10 µM turned out to be 1.06%.

Consider `Cc1ccc(CN2CCOC3(CCN(CC4CCOC4)CC3)C2)cc1` (configuration not stated), for which the cytotoxicity at 10 µM is -117%.

With `CC(C)N1CCOC(Cc2nn3c(Cc4ccccc4)nnc3s2)C1` (configuration not stated), the cytotoxicity at 10 µM is -6.53%.

Turning to `CCN(CC)C(=O)c1cc(C2(C)CCN(C(C)=O)CC2)nc(C)n1`, the cytotoxicity at 10 µM was found to be 5.27%.

On to `c1ccc(Cc2cncc(C3CCCN3C3CCOCC3)n2)cc1` (configuration not stated), for which the cytotoxicity at 10 µM came out at 1.4%.

With `NC(=O)CCn1ccc(NC(=O)c2ccc(Br)o2)n1`, the cytotoxicity at 10 µM is -1.39%.

For the compound `O=C(c1cccc(-c2ncc[nH]2)c1)N1CCC(N2CCCC(O)C2)CC1` (configuration not stated), the cytotoxicity at 10 µM worked out at 6.42%.

For the compound `COCCCN(C)[C@@H]1c2ccccc2C2(CCNCC2)[C@H]1O`, the cytotoxicity at 10 µM was determined as 1.73%.
